# In ChEMBL document CHEMBL1123267, “Synthesis and radioprotective activity of new cysteamine and cystamine derivatives” (J Med Chem, 1986):
# Experiments:
# Mus musculus [1] = test: Radioprotective effects in mice when administered i.p. at 50% LD50, 15 min prior to whole body radiation.; type: functional
# In short: (§1)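 Mice in groups of 20 were given the compound i.p., dissolved in distilled water. Whole-body irradiation was from a 60Co γ source at 0.65 Gy/min. First dose was the control LD100/30 days (9 Gy males, 9.5 Gy females) or that dose + 2 Gy, then a dose series. Irradiation LD50/30-day was found by the Karber method. DRF = treated LD50/30 ÷ solvent-control LD50/30.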
# Mus musculus [2] = test: Radioprotective effects in mice when administered i.p. at 50% LD50, 2 hr prior to whole body radiation.; type: functional; in short: as §1
# [3] = Lethal dose in mice (LD50); type: toxicity, organism-based; conditions: mouse, in vivo
# In short: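 Compounds were dissolved in distilled water and the dose range was set in a preliminary study. Five groups of 10 mice then received different doses within that range. LD50 was derived by Probit analysis.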
# Mus musculus [4] = test: Radioprotective effects in mice when administered i.p. at 12.5% LD50, 15 min prior to whole body radiation.; type: functional; in short: as §1
# Mus musculus [5] = test: Compound was tested for radioprotective activity when injected intraperitoneally with a dose equal to one-eighth of its LD50, 15 min before whole-body irradiation.; type: functional; in short: as §1
Compound,DRF (Mus musculus [1]),DRF (Mus musculus [2]),LD50 [3],DRF (Mus musculus [4]),DRF (Mus musculus [5])
Br.CC(=O)NCCSC(=O)CN,1.1,1,600 mg/kg,1,–
CC(=O)SCCN.Cl,1.05,1.05,500 mg/kg,1,–
Br.CCC(=O)SCCNC(=O)CN,1.2,1,1500 mg/kg,1,–
Br.Br.NCCC(=O)NCCSSCCNC(=O)CCN,1,1,350 mg/kg,1,–
Br.CC(=O)SCCNC(=O)CN,1.4,1,1500 mg/kg,1,–
NCC(=O)NCCSC(=O)CCl.O=C(O)C(F)(F)F,1,1,550 mg/kg,1,–
Br.Br.NCC(=O)NCCSSCCNC(=O)CN,1.4,1,1500 mg/kg,1,–
C[C@H](N)C(=O)NCCSSCCNC(=O)[C@@H](C)N.O=C(O)C(F)(F)F.O=C(O)C(F)(F)F,1.4,1.1,1200 mg/kg,1,–
NCCCNCCSP(=O)(O)O [AMIFOSTINE],2.7,>1.3,950 mg/kg,1.5,–
NCC(=O)NCCSC(=O)C(Cl)Cl.O=C(O)C(F)(F)F,1.1,1,800 mg/kg,1,–
CC(=O)SCCNC(=O)[C@H](C)N.O=C(O)C(F)(F)F,1.4,1,1250 mg/kg,1,–
Br.CC(=O)SCCNC(=O)CCN,1,1,400 mg/kg,1,–
CC(=O)SCCNC(=O)CN.O=C(O)C(F)(F)F,1.4,1,1500 mg/kg,1,–
CC(=O)NCCSC(=O)CN.O=C(O)C(F)(F)F,1.2,1,1000 mg/kg,1,–
Br.Br.NCCCC(=O)NCCSSCCNC(=O)CCCN,1,1,300 mg/kg,1,–
Br.CC(=O)SCCNC(=O)[C@H](C)N,1.4,1.2,1500 mg/kg,1,–
NCC(=O)NCCSC(=O)C(Cl)(Cl)Cl.O=C(O)C(F)(F)F,1.05,1,700 mg/kg,–,1
Br.Br.C[C@H](N)C(=O)NCCSSCCNC(=O)[C@@H](C)N,1,1,800 mg/kg,1,–
Br.CC(C)(C)C(=O)SCCNC(=O)CN,1.05,1,1200 mg/kg,1,–
NCC(=O)NCCSSCCNC(=O)CN.O=C(O)C(F)(F)F.O=C(O)C(F)(F)F,1.55,1.1,1500 mg/kg,1.2,–
Br.CC(=O)SCCNC(=O)CCCN,1.1,–,800 mg/kg,1,–
